Legend:
MCF7 = assay: Cytotoxic potency in MCF7 human mammary carcinoma cell line after 72 hr exposure by SRB test; type: functional, cell-based; details: MCF7, 72 h
Summary of the method: (§1)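 Monolayers grown in RPMI-1640 with 5% FCS, 5% NuSerum IV, 20 mM Hepes, 2 mM L-glutamine, 37 °C, 5% CO2. 800–1500 cells/well attached 15–18 h, then given 10 concentrations over a 5-log range (DMSO stock diluted in RPMI/10 mM Hepes) for 72 h. Cells TCA-fixed, sulforhodamine B stained, OD 570 nm. IC50 from Sigmoid-Emax nonlinear regression; means of ≥3 independent experiments ± SE.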

MCF7-DOX = assay: Cytotoxic potency in doxorubicin resistant MCF7 cell line after 72 hr exposure by SRB test; type: functional, cell-based; details: Homo sapiens; summary of the method: as §1
[1] = Resistance index (IC50 of MCF7 resistant cell line/IC50 of MCF7 sensitive cell line); type: functional, Homo sapiens

Compound | IC50 (MCF7) | IC50 (MCF7-DOX) | Ratio IC50 [1]
COc1cccc(C(=O)O[C@H]2[C@H]([C@]3(OC(C)=O)CO[C@@H]3CCO)/C(C)=C(/O)C(=O)C3=C(C)[C@@H](OC(=O)[C@H](O)[C@H](CC(C)C)NC(=O)OC(C)(C)C)[C@@H]4OC(=O)O[C@]42C3(C)C)c1 | 0.5 nM | 120 nM | 240
CC(=O)O[C@H]1C(=O)[C@@]2(C)[C@H]([C@H](OC(=O)c3ccccc3)[C@]3(O)C[C@H](OC(=O)[C@H](O)[C@@H](NC(=O)c4ccccc4)c4ccccc4)C(C)=C1C3(C)C)[C@]1(OC(C)=O)CO[C@@H]1C[C@@H]2O [PACLITAXEL] | 0.6 nM | 585 nM | 975
CC(=O)O[C@H]1C(=O)[C@@]2(C)[C@H]([C@H](OC(=O)c3ccccc3)[C@]34OC(=O)O[C@H]3[C@H](OC(=O)[C@H](O)[C@H](CC(C)C)NC(=O)OC(C)(C)C)C(C)=C1C4(C)C)[C@]1(OC(C)=O)CO[C@@H]1C[C@@H]2O [ORTATAXEL] | 1.6 nM | 32 nM | 20
CC(=O)O[C@@]1([C@@H]2/C(C)=C(/O)C(=O)C3=C(C)[C@@H](OC(=O)[C@H](O)[C@H](CC(C)C)NC(=O)OC(C)(C)C)C[C@@](O)([C@H]2OC(=O)c2ccccc2)C3(C)C)CO[C@@H]1CCO | 11.2 nM | 1040 nM | 93
COc1cccc(C(=O)O[C@H]2[C@@H]3[C@]4(OC(C)=O)CO[C@@H]4C[C@H](O)[C@@]3(C)C(=O)[C@H](OC(C)=O)C3=C(C)[C@@H](OC(=O)[C@H](O)[C@H](CC(C)C)NC(=O)OC(C)(C)C)[C@@H]4OC(=O)O[C@]42C3(C)C)c1 | 0.24 nM | 4 nM | 17

Reference: ChEMBL document CHEMBL1141208, “Synthesis and biological evaluation of methoxylated analogs of the newer generation taxoids IDN5109 and IDN5390” (Bioorg Med Chem Lett, 2005)
